We go through 3 molecules from ChEMBL document CHEMBL4373675, “Derivatisation of parthenolide to address chemoresistant chronic lymphocytic leukaemia” (Medchemcomm, 2019).

Calls of active or inactive are those of the source. The calls are words filed in the database; no cut-off is given here. Where only a bound is given, the exact number is not on record here.

A short description of data set [1]: Intrinsic clearance in mouse hepatocytes assessed as per million cells. As to conditions: read-out: CLH. The data set is classed as ADME, cell-based, Hepatocyte. The procedure, abridged:
(§1)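 Metabolic stability was measured in mouse hepatocytes. Intrinsic clearance is given in µL min⁻¹ per million cells, alongside half-life in min.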

Data set [2] is described as follows: AUC (0 to infinity) in mouse at 1 mg/kg, iv. The data set is classed as ADME, organism-based. On the set-up: dose 1 mg/kg, route intravenous, time infinity. As to conditions: in vivo.
Data set [3] is described as follows: AUC in mouse at 10 mg/kg, po. Type of data set: ADME, organism-based. As to conditions: in vivo.
The next data set concerns MEC1. Nature of the data set: Antiproliferative activity against human MEC1 cells assessed as cell death in presence of ROS scavenger N-acetyl-L-cysteine by alamar blue assay. The data set is classed as functional, cell-based. The procedure, abridged:
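MEC1 CLL cells (ATCC; carry mutated p53) were pretreated with N-acetylcysteine and then exposed to compound across a concentration series. Viability was read by alamarBlue, and EC50 was taken from concentration-activity plots.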
Background: Alamar Blue is a resazurin reagent that responds to reducing activity.

The nature of data set [4]: Half life in aqueous solution at pH 7.4. Type of data set: physicochemical.
A short description of data set [5]: Half life in mouse hepatocytes. The data set is classed as ADME, cell-based, Hepatocyte. The procedure, abridged: as §1
Data set [6] is described as follows: Permeability across apical to basolateral side in human Caco2 cells. The data set is classed as ADME, cell-based. As to conditions: Caco-2. The procedure, abridged:
(§2)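 Permeability was measured in a Caco-2 monolayer at pH 7.4 in both the apical-to-basolateral and basolateral-to-apical directions. Results are given as mean apparent permeability (Papp, 10⁻⁶ cm s⁻¹), and efflux ratio was derived from the two directions.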
A general note: Caco-2 cells form a polarised layer with tight junctions and transporters.

Data set [7] can be described thus: Permeability across basolateral to apical side in human Caco2 cells. The data set is classed as ADME, cell-based. As to conditions: Caco-2. The method, boiled down:
as §2

A short description of data set [8]: Volume of distribution at steady state in mouse at 1 mg/kg, iv. Type of data set: ADME, organism-based. As to conditions: in vivo, read-out: Vdss.
The nature of data set [9]: Tmax in mouse at 10 mg/kg, po. Type of data set: ADME, organism-based. As to conditions: in vivo.
Data set [10] in a line: Oral bioavailability in mouse at 10 mg/kg. The data set is classed as ADME, organism-based. As to conditions: in vivo.

For orientation: AUC(0-inf) means the area under the concentration-time curve extrapolated to infinity. The low end stands for low exposure, the high end for high exposure. As to `C/C1=C\CC[C@@]2(C)O[C@@H]2[C@H]2OC(=O)[C@@H](CN3CCC(c4cc(O)nc(C)n4)CC3)[C@@H]2CC1`, the hepatocyte CLint in data set [1] is 22 µL/min/1e6 cells. The values for the AUC(0-inf) in [2] and in [3] were 289 ng·h/mL and 1700 ng·h/mL, respectively. Besides, in the data set on MEC1, the result was inactive.
Turning to `C/C1=C\CC[C@@]2(C)O[C@@H]2[C@H]2OC(=O)[C@@H](CN[C@@H](Cc3ccccc3)C(=O)O)[C@@H]2CC1`, the hepatocyte CLint in data set [1] was determined as 16 µL/min/1e6 cells.
A word on the half-life: it is the time in which the quantity being followed falls by half. Usually Papp A→B stands for the apparent permeability from the apical to the basolateral side of a cell layer. A word on the Papp B→A: it is how fast a substance crosses the layer from the basolateral side. What is called Tmax is the time at which the peak concentration occurs. By bioavailability is commonly meant the share of a dose that reaches the circulation, judged against a reference dose that is usually intravenous. For the molecule `C/C1=C/CC[C@@]2(C)O[C@@H]2[C@H]2OC(=O)[C@@H](CN3CCCC3)[C@@H]2CC1`, the values for the half-life in [4] and in data set [5] were > 2 h and 1.08 h, respectively. Moreover, the hepatocyte CLint in [1] turned out to be 22 µL/min/1e6 cells. In data set [6], this molecule came in with an apparent permeability from apical to basolateral (Papp A→B) of 15.9 ×10⁻⁶ cm/s. The molecule also returned a Papp B→A in data set [7] of 16.2 ×10⁻⁶ cm/s. Further, the Vd in data set [8] came out at 11.6 L/kg. Further, the figures for the AUC(0-inf) in data set [2] and in [3] were 80.5 ng·h/mL and 711 ng·h/mL, respectively. Besides, the Tmax in [9] amounted to 0.5 h. The bioavailability in [10] stood at 95.8%.
